Results on three molecules are retold here after article PMC7182240 (The Pediatric Infectious Disease Journal, 2020).

Data set [1] can be described thus: PS80 plasma concentration in infants. It is filed as in vivo, human. To be noted: infants receiving anidulafungin formulated with PS80.
The nature of data set [2]: Safety and tolerability. The class given is in vivo, human. In outline:
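Safety population: all 19 patients aged 1 month to <2 years, with confirmed or high-risk invasive candidiasis, who received IV drug (3 mg/kg day 1, then 1.5 mg/kg daily, ≤1.1 mg/min, ≤35 days). Optional oral fluconazole was allowed after ≥10 days (confirmed cases) or ≥5 days (high-risk), to ≤49 days total. Treatment-emergent adverse events and all-cause mortality were recorded throughout the study and summarized descriptively.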

Data set [3] has as its system invasive candidiasis, including candidemia (Candida species). The data set is described as follows: Global response, relapse and microbiologic outcome in invasive candidiasis. It is filed as in vivo, human. In outline: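 Modified intent-to-treat patients (≥1 dose, microbiologically confirmed Candida infection) received IV drug: 3 mg/kg loading dose on day 1, then 1.5 mg/kg daily for ≤35 days. An optional switch to oral fluconazole (6–12 mg/kg/d, max 800 mg/d) was allowed after ≥10 days IV, to ≤49 days total. Global response was assessed at end of IV therapy, end of treatment, and week 2 and 6 follow-up. Relapse and new infection were also assessed. Analysis was descriptive.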

Data set [4] has as its system invasive candidiasis. To be noted: cited from earlier work.
Where [5] appears, read: safety population n = 19, all causalities, AEs up to 30 days after last dose.

“Also recorded” adds a separate entry of the source. *1 amine or outer side, *2 acyl side, *3 side chain or, on linkers, in order; H or OH if unused. Where a SMILES comes first, the peptide text is derived from it. Bridges are numbered along the chain shown (N, C = ends). [ ]: non-standard residue; d: D form. The star is where a group is joined. pTerphenylCO(4''-OnC5H11) = CCCCCOc1ccc(-c2ccc(-c3ccc(C(=O)*)cc3)cc2)cc1; Orn(4R-OH,5R-OH) = O=C([C@H](C[C@@H](O)[C@@H](O)N[*:3])N[*:1])[*:2]; hTyr(3S-OH,4S-OH) = N[C@H](C(=O)O)[C@H](O)[C@@H](O)c1ccc(O)cc1; Pro(3S-OH,4S-Me) = C[C@H]1CN[C@H](C(=O)O)[C@H]1O; Hyp = O=C(O)[C@@H]1C[C@@H](O)CN1

polysorbate 80 [PS80]: the “Hepatotoxicity or PS80 accumulation” value in data set [1] is given as “No hepatotoxicity or PS80 accumulation was detected”.
With `OC(Cn1cncn1)(Cn1cncn1)c1ccc(F)cc1F` [fluconazole], in data set [2] (6 patients switched to oral fluconazole 6-12 mg/kg/d), the “TEAEs related to fluconazole” value is listed as “No patients experienced TEAEs related to fluconazole”.
Take `CCCCCOc1ccc(-c2ccc(-c3ccc(C(=O)N[C@H]4C[C@@H](O)[C@@H](O)NC(=O)[C@@H]5[C@@H](O)[C@@H](C)CN5C(=O)[C@H]([C@@H](C)O)NC(=O)[C@H]([C@H](O)[C@@H](O)c5ccc(O)cc5)NC(=O)[C@@H]5C[C@@H](O)CN5C(=O)[C@H]([C@@H](C)O)NC4=O)cc3)cc2)cc1` [anidulafungin] ({pTerphenylCO(4''-OnC5H11)}-[Orn(4R-OH,5R-OH)]T[Hyp][hTyr(3S-OH,4S-OH)]T[Pro(3S-OH,4S-Me)]; lactam 1-C): the “Global response success rate at EOIVT” value in data set [3] (11 of 16 patients, MITT, 1 month to <2 years) was 68.8%. Moreover, in data set [3] (15 of 16), the “Patients achieving negative blood cultures” value is recorded as 93.8%. Moreover, the Resistance to anidulafungin entry in data set [3] (Candida species) is listed as “No resistance to anidulafungin was observed”. Also, the “Median time to first negative blood culture” value in data set [3] (MITT population) came to 3 days. Also, the “Relapse or new infection” value in data set [3] (week 2 and week 6 follow-up visits) was “No patients relapsed or experienced new infection”. In data set [2] (3 of 19 patients), the “Patients with treatment-related TEAEs” value is reported as 15.8%. Besides, the “Patients with severe TEAEs” value in data set [2] (7 of 19 patients) turned out to be 36.8%. For the same molecule, the “Patients with TEAEs of any causality” value in data set [2] (17 of 19 patients, safety population) was determined as 89.5%. For the same molecule, the Treatment-related deaths entry in data set [2] (safety population n = 19) is listed as “no treatment-related deaths occurred; also recorded: No deaths were considered related to anidulafungin”. Further, in data set [2] (setting [5]), the “Incidence of TEAE: Device-related infection” value is given as 1 (5.3) n (%), the “Incidence of TEAE: Lower respiratory tract infection” value is recorded as 1 (5.3) n (%) and the “Incidence of TEAE: Upper respiratory tract infection” value is given as 1 (5.3) n (%). Moreover, the “Global response of success at EOIVT in adults” value in data set [4] is on record as 75.6%.
